A selection: hits, their analogues and other compounds. The true share with any hit is near 2.2%.
MDM2 E3 inh: MDM2-luciferase reporter signal enhancers, primary screen, MDM2 E3 ligase inhibitor project, cell-based, luminescence, 1536-well; E3 ubiquitin-protein ligase Mdm2 (Homo sapiens), Q00987; cell-based MDM2 ubiquitination luciferase reporter, 2 h; 0 = plate control, 100 = twice control, blank-subtracted; signal enhancement, % at 5 µM; 210,000 compounds, 0.11% hits; AID 1230, 2008;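 active = signal enhancement of 30% or more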;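 also: luminescence tracks abundance of the self-degrading MDM2-luciferase fusion protein; higher signal means inhibition of MDM2 E3 ligase activity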
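Test system: stable mammalian line carrying autodegrading MDM2–luciferase fusion reporter; quantity: 2000 cells in each well; times: 4 h cell settling then 2 h compound exposure, 37 °C; detection: luminescence with SteadyLite reagent, 15 min at room temperature; evaluation: percent signal gain over controls, blank-subtracted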
INS promoter inh: inhibitors of insulin promoter-driven GFP, primary screen, imaging, TRM-6 cells, eGFP reporter, cell count | reporter expression induced with tamoxifen | inhibition, % at 2 µM | 130,000 compounds, 0.9% hits | AID 1273, 2008;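 active = inhibition above the mean plus 3 SD, with well images judged a real hit on visual review, cut at about 60% in these data, passing the limit was not always enough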
Hsp70 activator: Hsp70 transcriptional activators, primary screen, cell-based, HeLa, Hsp70 promoter luciferase, luminescence, 10 µM; AID 1203, 2008; 200,000 compounds, 0.04% hits; HeLa Hsp70 promoter luciferase reporter; scaled: vehicle 0, proteasome-inhibitor control 100%; activation, % at 10 µM;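 active = activation above the mean across all tested compounds plus 3 SD, cutoff set per campaign, cut at about 5.5% in these data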;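 also: 100% = MG132 at 30 µM as the positive control and 0% = DMSO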
Insulin prom up: insulin promoter activators in MIN6 cells, imaging, high-content screening, mouse beta cells; MIN6 insulin promoter-GFP reporter; stronger effect = higher value; z-score at 5 µM; 190,000 compounds, 0.3% hits; AID 1625, 2009;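 active = z-score above 3 at 5 µM with at least 500 cells counted in the well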
Wee1 stabilizer: Wee1 degradation inhibitors, primary screen, cell-based, HeLa, Wee1K328M-luciferase, luminescence | Wee1-like protein kinase (Homo sapiens), P30291 | AID 1321, 2008 | 220,000 compounds, 1.2% hits | reporter increase, % at 5 µM | HeLa Luc-Wee1K328M stability; 100% = proteasome inhibitor MG132 effect;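 active = activation above the mean of all tested compounds plus 3 SD, set per screening run, cut at about 8.8% in these data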;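 also: cells exposed to compound for 20 h before luminescence read; 0% = DMSO alone and 100% = MG132 at 30 µM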
Target sequence (P30291 whole entry K328M): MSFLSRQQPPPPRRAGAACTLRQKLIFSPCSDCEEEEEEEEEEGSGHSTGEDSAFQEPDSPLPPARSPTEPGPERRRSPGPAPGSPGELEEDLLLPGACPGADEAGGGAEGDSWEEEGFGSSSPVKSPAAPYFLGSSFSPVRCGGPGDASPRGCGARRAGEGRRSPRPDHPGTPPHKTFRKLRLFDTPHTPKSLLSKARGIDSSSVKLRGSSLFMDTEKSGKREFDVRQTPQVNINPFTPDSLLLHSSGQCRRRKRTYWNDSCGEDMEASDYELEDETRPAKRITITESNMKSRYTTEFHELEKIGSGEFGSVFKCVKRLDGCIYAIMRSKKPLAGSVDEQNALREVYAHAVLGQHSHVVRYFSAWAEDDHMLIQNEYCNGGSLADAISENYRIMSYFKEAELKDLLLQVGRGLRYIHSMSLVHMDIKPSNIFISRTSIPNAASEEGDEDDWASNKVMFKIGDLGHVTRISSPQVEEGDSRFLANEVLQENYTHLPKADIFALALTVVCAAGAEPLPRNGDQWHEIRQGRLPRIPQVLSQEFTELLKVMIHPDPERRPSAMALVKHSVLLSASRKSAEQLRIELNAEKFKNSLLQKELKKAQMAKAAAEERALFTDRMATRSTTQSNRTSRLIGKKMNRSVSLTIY
RBBP9 inh: human RBBP9 inhibitors, primary screen, biochemical, fluorescence polarization, FP-Rh probe, HTS | AID 1515, 2009 | recombinant RBBP9 | inhibition, % at 7.94 µM | 220,000 compounds, 0.2% hits | Serine hydrolase RBBP9 (Homo sapiens), O75884;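 active = inhibition above the campaign mean of all tested compounds plus 3 SD, cut at about 14% in these data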;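 also: plate controls were DMSO wells with RBBP9 for no effect and wells lacking RBBP9 protein for full effect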
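Test system: recombinant human RBBP9; Timing: 30 min then 45 min, 25 °C; Detection: fluorescence polarization; Control set: RBBP9 with DMSO as uninhibited control, no-protein wells as full inhibition; Compound dosing: one concentration, 7.94 µM nominal, 0.794% DMSO; Probe or stimulus: FP-Rh activity-based probe, 375 nM before mixing.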
Wee1 stab conf: Wee1 degradation inhibitors, confirmation, cell-based, HeLa, Wee1K328M-luciferase, luminescence, triplicate; activation, % at 5 µM; HeLa Luc-Wee1K328M degradation; vehicle 0%, proteasome-blocked wells 100%; AID 1410, 2008; 1,100 compounds, 4% hits; shares compounds with Wee1 stabilizer; in the data active = activation above about 8.9%
Numbers without * were called inactive; i = inactive; . = not tested or not shown.

SMILES	MDM2 E3 inh	INS promoter inh	Hsp70 activator	Insulin prom up	Wee1 stabilizer	RBBP9 inh	Wee1 stab conf
CC(=O)c1ccc(NC(=O)c2noc3c2CCCCC3)cc1	-8	-10	0	0.71	7	1	.
COc1ccc(S(=O)(=O)N2CCCCCC2)cc1N	-4	20	0	0.59	-1	-3	.
CCN(CC)C(=O)c1c(-c2ccccc2)oc2ccc(OC)cc12	-10	-21	0	0.07	17*	4	0
Cn1c(=O)c(NC2CCCCC2)c2c3c(cccc31)C(=O)c1ccccc1-2	2	i	0	.	3	-2	.
CON1C(=O)C(=O)N(OC)C(C)(C)C1(C)C	-3	.	0	.	0	-6	.
Cc1[nH][nH]c(=O)c1C(c1ccc([N+](=O)[O-])cc1)c1c(C)[nH][nH]c1=O	-10	.	.	0.31	11*	5	0
O=C(CCCN1C(=O)/C(=C/c2cccs2)SC1=S)NNC(=O)c1ccncc1	-13	0	0	-0.02	-5	-6	.
Cc1ccccc1NC(=S)N/N=C1\CC(C)(C)Oc2ccc(O)cc21	-6	.	0	.	-1	3	.
COc1cc(/C=C2/NC(=O)N(Cc3ccccc3F)C2=O)ccc1O	-22	.	0	-0.02	1	-3	.
COc1ccc(C(=O)N=c2sc3c(C)ccc(OC)c3n2C)cc1OC	-5	.	.	-1.9	12*	-13	8
CCOC(=O)c1c(NC(=O)CSc2nnc(-c3cccnc3)n2Cc2ccco2)sc(C)c1C	-11	.	0	-2.4	-2	-5	.
CCOC(=O)N1CCN(C(=O)CCCCn2c(=S)[nH]c3ccsc3c2=O)CC1	-1	21	0	0.46	13*	-1	1
CCc1nnc(NC(=O)CCC(=O)NCCc2ccc(OC)c(OC)c2)s1	-20	-7	0	0.14	3	-5	.
O=c1c(-c2ccc(O)cc2)coc2cc(OC3OC(CO)C(O)C(O)C3O)ccc12 (stereo not given)	.	35	0	-0.49	1	0	.
NS(=O)(=O)c1ccc(NC(=O)CSc2nc3ccccc3[nH]2)cc1	7	-28	0	-0.18	11*	-4	2
O=C(NNC(=S)Nc1cccc(C(F)(F)F)c1)c1cccc(Cl)c1	-22	29	0	-0.07	3	-3	.
O=C(NNC(=S)Nc1cccc(C(F)(F)F)c1)c1ccccc1Cl	-10	35	0	0.18	12*	-1	5
Cc1cccn2c(CNC3CCCc4ccccc43)c(C(=O)N3CCCCC3)nc12 (stereo not given)	-5	.	0	-0.41	-2	-2	.
COc1ccccc1C1SCCN1S(C)(=O)=O (stereo not given)	-2	.	0	0.63	21*	-4	5
Cc1cc(C)nc(Sc2c(C)n[nH]c2C)n1	-15	-3	0	-0.76	0	-5	.
Cc1cc(F)ccc1NC(=O)c1ccc(NS(=O)(=O)c2cc(C(C)(C)C)ccc2C)cc1	-25	-7	0	0.07	13*	-19	1
Cc1cccc2sc(N(CCCN(C)C)C(=O)c3cc4ccccc4oc3=O)nc12	-8	.	0	0.82	2	1	.
CCOC(=O)c1c(C)oc(/N=C/c2ccccc2O)c1C#N	-1	.	0	0.69	-2	-3	.
COc1ccc(CC2(CO)CCN(Cc3ccc(NC(C)=O)cc3)CC2)cc1	-12	.	0	-0.53	-2	-5	.
C=C(C)COc1ccc(-c2[nH]ncc2Oc2ccc(OC)cc2)c(O)c1	-6	.	.	0.06	18*	-2	4
O=C(CN(C(=O)c1csnn1)c1cccc2c1CCCC2)NC1CCCC1	-2	-33	0	.	-2	-4	.
COc1ccc(C2N=C(c3ccccc3)C(C)(C)N2O)cc1 (stereo not given)	-12	-48	0	-0.43	31*	-1	1
